High-throughput results: PubChem BioAssay, The Scripps Research Institute Molecular Screening Center
TAAR1 antagonist – human TAAR1 antagonists, primary screen, Fluo-8 calcium fluorescence, CHO RD-HGA16 cells; Trace amine-associated receptor 1 (Homo sapiens), Q96RJ0; antagonist; inhibition, % at 3 µM; 1.5% of 360,000 active;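 active means inhibition above a per-plate cutoff, the mean inhibition of test compounds on that plate plus 3 SD, cut at about 49% in these data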
Target sequence (Q96RJ0 whole entry, looked up): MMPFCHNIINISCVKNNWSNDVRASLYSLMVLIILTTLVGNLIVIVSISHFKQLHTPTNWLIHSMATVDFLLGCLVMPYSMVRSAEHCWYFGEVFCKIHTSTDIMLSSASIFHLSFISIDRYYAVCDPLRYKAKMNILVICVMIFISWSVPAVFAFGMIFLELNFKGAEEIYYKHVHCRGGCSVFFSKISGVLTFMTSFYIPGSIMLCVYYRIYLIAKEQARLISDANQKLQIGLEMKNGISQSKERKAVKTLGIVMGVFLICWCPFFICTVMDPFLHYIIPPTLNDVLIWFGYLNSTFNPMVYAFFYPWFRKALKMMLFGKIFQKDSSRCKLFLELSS
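Test system: CHO RD-HGA16 cells bearing hTAAR1 | Reagent: β-PEA, EC80 | Compound dosing: 3 µM, single point | Schedule: Dye loading 75 min at 37 °C, then 30 min room temperature | Signal: Calcium fluorescence with Fluo-8 | Evaluation: Percent inhibition of PEA-evoked calcium signal, max/basal emission ratio | Control set: DMSO-only wells and EC80 β-PEA-stimulated wells | Repeats: Singlicate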
TAAR1 ag – human TAAR1 agonists, primary screen, Fluo-8 calcium fluorescence, CHO RD-HGA16 cells; Trace amine-associated receptor 1 (Homo sapiens), Q96RJ0; vehicle wells 0%, saturating PEA agonist 100%; activation, % at 3 µM; 0.99% of 360,000 active; AID 624467, 2012;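 active means activation above the mean activation of all test compounds in the run plus 3 SD, cut at about 38% in these data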
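Assay system: CHO-derived RD-HGA16 cells with stable Gα16 and human TAAR1; timing: 17-24 h seeding, 75 min 37 °C dye, 30 min RT; read-out: % activation from peak over basal fluorescence ratio, DMSO-to-PEA scaled; measured by: kinetic Fluo-8 calcium fluorescence; benchmarks: low control DMSO, high control PEA (EC100); doses: 3 µM single concentration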
M1 PAM – human M1 muscarinic receptor positive allosteric modulators, primary screen, CHO-K1 cells, Fluo-8 calcium fluorescence, 1536-well. CHO-K1 hM1, ACh EC20; 0% = ACh EC20, 100% = maximal ACh. activation, % at 3 µM. 0.088% of 360,000 active; in the data active means activation above about 19%, passing the limit was not always enough
M1 ag – human M1 muscarinic receptor agonists, primary screen, Fluo-8 calcium fluorescence, CHO-K1 cells, HTS. CHO-K1 hM1, agonist mode; 0% DMSO, 100% acetylcholine EC100. 0.33% of 360,000 active. activation, % at 3 µM. AID 588814, 2011;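 active means activation above the run's mean compound activation plus 3 SD, cut at about 16% in these data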;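 further: peak over basal fluorescence ratio within a 140 s kinetic read after compound addition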
CHRM1 antagonist – human M1 muscarinic receptor antagonists, primary screen, CHO-K1 cells, Fluo-8 calcium fluorescence, 1536-well; Muscarinic acetylcholine receptor M1 (Homo sapiens), P11229; 1.3% of 360,000 active; CHO-K1 hM1, ACh EC80 antagonist; AID 588852, 2011; inhibition, % at 3 µM;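 active means percent inhibition above its own plate's cutoff, namely the mean of that plate's compound wells plus 3 SD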;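 further: peak over basal fluorescence ratio during 140 s after agonist addition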
Each line names hits and unclear results; the compound was inactive in the other large screens. Shown are actives, neighbours in structure and some others; about 3.4% of the full set was active somewhere.

Cc1ccc(/C=N/NC(=O)c2nnn(-c3nonc3N)c2C(C)C)s1	TAAR1 ag 47
CCn1c(C)nc2cc(C(=O)OC(C(F)(F)C(F)F)C(F)(F)C(F)F)ccc21	CHRM1 antagonist 29
O=C1NC[C@H](CCCCN2C[C@H](Cc3ccc(O)cc3)N(CCc3ccc(O)cc3)C(=O)C2=O)N(CCc2ccc(O)cc2)C1=O	none (no result: M1 PAM, M1 ag, CHRM1 antagonist)
Cc1nn(-c2ccccc2)nc1C(=O)Nc1cccc(C(=O)NC2CC2)c1	TAAR1 antagonist 60
COc1cccc(C(=O)Nc2ccc(N3CCN(Cc4ccccc4)CC3)cc2)c1	none
Cc1cc(Br)cn2c(Cc3cccc(Cl)c3)c(C3CCCCC3)nc12	none (no result: M1 PAM, M1 ag, CHRM1 antagonist)
COc1cc2c(cc1OC)C(C1C(=O)CCCC1=O)N(C(=O)CCl)CC2 (stereo unspecified)	none
Cc1cccc(C)c1NC(=O)N1CCC(c2nc3ccccc3o2)CC1	CHRM1 antagonist 27.6
Cc1cc(=O)oc2c3c(cc(OCC(=O)Nc4ccc(CCO)cc4)c12)OC(C)(C)CC3	TAAR1 antagonist 51
Cc1ccc(NC(=O)c2cc(-c3cccc(O)c3)on2)cc1C	TAAR1 antagonist 52.2
Cn1nc(C(=O)OCC(=O)c2ccc[nH]2)c2ccccc2c1=O	none
CC(C)C[C@H]1COc2cc(NCCCN3CCOCC3)ccc2S(=O)(=O)N1	none (no result: M1 PAM, M1 ag, CHRM1 antagonist)
O=C(c1ccccc1)C(Nc1ccccn1)c1ccccc1 (stereo unspecified)	CHRM1 antagonist 35
O=[N+]([O-])c1ccc(NC(=S)NCc2ccc(F)cc2)cc1	CHRM1 antagonist 28
COc1ccc(S(=O)(=O)Nc2ccc3c(c2)C(=O)N([C@H](C)CO)C[C@H](C)[C@@H](CN(C)C(=O)Nc2c(C)noc2C)OCCCC[C@H](C)O3)cc1	M1 ag 40
Cn1c(CC(=O)Nc2ccc(Cl)c(Cl)c2)nnc1SCC(=O)NCc1ccccc1	TAAR1 ag 38
CC(C)(C)C(=O)NC(=S)NNC(=O)c1ccc(-c2ccccc2)cc1	M1 ag 115, CHRM1 antagonist 103 (no result: TAAR1 antagonist, TAAR1 ag)
C[C@@H](O)CNC(=O)c1[nH]cnc1C(=O)Nc1ccc(CNC(=O)OC(C)(C)C)cc1	TAAR1 antagonist 49
CCOC(=O)N(C)c1c(CC)nc2c(OCc3ccccc3OC)cccn12	none
COc1cc(C(=O)NNC(=S)NC(=O)/C=C/c2ccccc2)cc(OC)c1OC	TAAR1 ag 39, M1 ag 23
O=[N+]([O-])c1ccc(NC(=S)NCCc2ccccc2)cc1	CHRM1 antagonist 39
Cc1cccc(OC(C)C(=O)OCC(=O)Nc2sccc2C(N)=O)c1 (stereo unspecified)	none
COCCCNC(=S)N1CCN(c2nc(-c3ccc(F)cc3)cs2)CC1	TAAR1 antagonist 52
O=C(/C=C/c1ccc(OC(F)F)cc1)Nc1cccc(S(=O)(=O)NC2=NCCCCC2)c1	TAAR1 antagonist 62
O=[N+]([O-])c1ccc(N2CCN(c3ccc([N+](=O)[O-])cc3CO)CC2)c(CO)c1	TAAR1 antagonist 53
Cc1ccccc1S(=O)(=O)NC(=O)C1(C)CCN1C(=O)CC1CCCCC1 (stereo unspecified)	none
CC1CCC(C(C)C)C(OCC(O)C[N+]2(C)CCCCC2)C1 (stereo unspecified)	CHRM1 antagonist 76
O=C(NCCCN1CCCC1)c1ccc2c(c1)N(Cc1ccccc1F)C(=O)c1ccccc1S2=O (stereo unspecified)	CHRM1 antagonist 33
CC(C)CCC(CCN1CCCC1)c1ccc2c(c1)OCO2 (stereo unspecified)	CHRM1 antagonist 57
CC1(C(=O)Nc2cnc3ccccc3c2)CCN1Cc1ccccc1Cl (stereo unspecified)	none
C[C@@H]1CN([C@H](C)CO)C(=O)CCCn2cc(nn2)CO[C@H]1CN(C)S(=O)(=O)c1ccc(Cl)cc1	none (no result: M1 PAM, M1 ag, CHRM1 antagonist)
CCCCCCCCN1C(=O)[C@@H](CC(=O)NCCC(C)C)C[C@@]2(C(=O)OC)C1=C[C@H](C1CCCC1)O[C@@H]2C	none (no result: M1 PAM, M1 ag, CHRM1 antagonist)
Cc1ccc(OCC(=O)NNC(=S)NC(=O)c2cccs2)c(C)c1	none
Cc1ccc(NC(=O)CNC(=O)c2ccc(Oc3ccccc3)cc2)nc1	none
CC(C)c1ccc(-c2nc3c([nH]2)c(=O)n(C)c(=O)n3C)cc1	none
CN(C)c1nc(OCCOC(=O)c2ccccc2)nc(N(C)C)n1	TAAR1 ag 39
CCCCCCN1CCN(C2CN(C3CCCCC3)S(=O)(=O)C2)CC1 (stereo unspecified)	none
COc1ccc2[nH]c3c(c2c1)CCN1C(=O)N([C@@H](C)C(=O)NCc2ccccc2)C(=O)[C@]31C	none
Cc1ccccc1OCc1nc2ccccc2c(=O)n1NC(=O)c1ccco1	M1 ag 18
CCC(CC)C(C(=O)NCc1ccccc1)N1CCN(C(=O)C2CCCO2)CC1 (stereo unspecified)	none (no result: M1 PAM, M1 ag, CHRM1 antagonist)
Cn1c(=O)c2[nH]c(Cc3cccc(O)c3)nc2n(C)c1=O	none
CC(=O)c1ccc(N2CCC(C(=O)O)CC2)cc1	none
COc1cc2ccc(-c3ccc4ccccc4n3)cc2cc1OC	TAAR1 antagonist 58
CCOC(=O)/C(CCC[N+](C)(CC)CC)=N\O	CHRM1 antagonist 91.2
O=C(NCc1ccc2c(c1)OCO2)C(=O)NC1CCCCC1	none
C[C@@H]1CN(S(=O)(=O)C(C)(C)C)[C@@H](CCO)/C1=C\CCO	none (no result: M1 PAM, M1 ag, CHRM1 antagonist)
CCc1noc(C)c1C(=O)OCC(=O)Nc1nc(-c2ccc(F)c(F)c2)cs1	TAAR1 antagonist 69, CHRM1 antagonist 42
COc1ccc(-c2coc3c(C(=O)NCc4ccc(OC)c(OC)c4)cccc23)c(C)c1	TAAR1 antagonist 56, CHRM1 antagonist 44
CC(=O)N[C@@H]1C=C[C@@H](CC(=O)NCc2ccc(Cl)cc2)O[C@@H]1CO	none (no result: M1 PAM, M1 ag, CHRM1 antagonist)
CC(=O)c1cccc(NC(=O)CSC(=O)c2ccccc2)c1	TAAR1 ag 38
CN(C)c1ccc(-c2csc(C(O)c3ccc(F)c(F)c3)n2)cc1 (stereo unspecified)	TAAR1 antagonist 99, TAAR1 ag 100, M1 ag 42, CHRM1 antagonist 42
Cc1ccc([C@@H]2CC=C(C(=O)O)[C@H](c3ccc(Cl)cc3)N2S(=O)(=O)c2ccc(C)cc2)cc1	none
